Assay results: ChEMBL document CHEMBL3875205, “Macrocyclic MEK1/2 inhibitor with efficacy in a mouse model of cardiomyopathy caused by lamin A/C gene mutation” (Bioorg Med Chem, 2017)
Activity calls are given as the source filed them. No cut-off for these calls is given here.

How the values were obtained:
[1] = molecular target: T1, Dual specificity mitogen-activated protein kinase kinase; MEK1/2 (Homo sapiens, UniProt P36507+Q02750); assay: Inhibition of MEK1/2 in human HT-29 cells assessed as reduction in cell proliferation after 72 hrs by CellTiter-Glo assay; format: cell-based
T1 sequence (P36507 whole entry, looked up): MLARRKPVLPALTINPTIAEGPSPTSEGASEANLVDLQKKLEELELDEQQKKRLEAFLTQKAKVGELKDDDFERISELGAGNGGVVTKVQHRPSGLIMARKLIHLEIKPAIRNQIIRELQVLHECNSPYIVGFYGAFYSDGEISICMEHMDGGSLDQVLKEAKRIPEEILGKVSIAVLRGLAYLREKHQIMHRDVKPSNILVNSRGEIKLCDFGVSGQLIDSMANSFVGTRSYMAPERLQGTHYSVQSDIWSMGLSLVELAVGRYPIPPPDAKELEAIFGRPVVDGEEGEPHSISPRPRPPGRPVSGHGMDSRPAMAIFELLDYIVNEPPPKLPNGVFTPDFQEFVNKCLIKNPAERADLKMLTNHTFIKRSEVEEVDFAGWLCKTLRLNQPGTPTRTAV
T1 sequence (Q02750 whole entry, looked up): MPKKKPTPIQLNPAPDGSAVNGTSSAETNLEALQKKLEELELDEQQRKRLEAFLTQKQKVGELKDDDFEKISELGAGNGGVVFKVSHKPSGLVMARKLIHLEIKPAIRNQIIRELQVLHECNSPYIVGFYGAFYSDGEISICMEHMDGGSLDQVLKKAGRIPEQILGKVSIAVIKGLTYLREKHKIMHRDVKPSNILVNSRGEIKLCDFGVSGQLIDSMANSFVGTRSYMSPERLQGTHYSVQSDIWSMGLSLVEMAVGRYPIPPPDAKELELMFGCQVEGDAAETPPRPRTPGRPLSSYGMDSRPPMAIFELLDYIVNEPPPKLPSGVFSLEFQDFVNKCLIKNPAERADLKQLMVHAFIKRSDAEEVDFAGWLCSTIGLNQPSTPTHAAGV
Summary of the method: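 HT-29 cells were plated at 2,000/well in DMEM or RPMI with 10% FBS and left overnight at 37°C, 5% CO2. Medium was replaced with compound at 3-fold dilutions from 3.3 µM to 4.5 nM. After 72 h, viability was read by CellTiter-Glo luminescence and IC50 calculated.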

[2] = molecular target: T1, Dual specificity mitogen-activated protein kinase kinase; MEK1/2; assay: Inhibition of MEK1/2 in HEK293 cells assessed as reduction in ERK1/2 phosphorylation at 0.001 to 1 uM after 24 hrs by immunoblot method; format: cell-based
Summary of the method: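 HEK-293 cells were grown in DMEM with 10% FBS, seeded at 5.0×10^5 per well and grown 24 h. After rinsing, they were exposed 24 h to serial dilutions from 1 to 0.001 µM final, or to Cremophor EL/saline vehicle. Cells were then washed with PBS, extracted and immunoblotted for phospho- and total ERK1/2.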

Mus musculus [3] = assay: In vivo inhibition of MEK1/2 in LmnaH222P/H222P mouse model of cardiomyopathy assessed as reduction in ERK1/2 phosphorylation in heart at 3 to 6 mg/kg/day, po administered 6 days per week via gavage starting from 14 weeks of age up to 20 weeks of age by immunoblot method; format: functional, organism-based
Summary of the method: (§1)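 Heart, liver and quadriceps from male mutant mice gavaged 3 or 6 mg/kg/day (weeks 14–20) were homogenized for protein. Proteins were run on SDS-PAGE, transferred to nitrocellulose and probed for phospho- and total ERK1/2 with HRP secondaries and chemiluminescence. Scanned blots were quantified as the pERK1/2 to total ERK1/2 ratio; n = 3, means ± SE.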

Mus musculus [4] = assay: In vivo inhibition of MEK1/2 in LmnaH222P/H222P mouse model of cardiomyopathy assessed as reduction in ERK1/2 phosphorylation in liver at 3 to 6 mg/kg/day, po administered 6 days per week via gavage starting from 14 weeks of age up to 20 weeks of age by immunoblot method; format: functional, organism-based; summary of the method: as §1
Mus musculus [5] = assay: In vivo inhibition of MEK1/2 in LmnaH222P/H222P mouse model of cardiomyopathy assessed as reduction in ERK1/2 phosphorylation in quadriceps muscle at 6 mg/kg/day, po administered 6 days per week via gavage starting from 14 weeks of age up to 20 weeks of age by immunoblot method; format: functional, organism-based; summary of the method: as §1
[6] = (§2) Cardioprotective activity in LmnaH222P/H222P mouse model of cardiomyopathy assessed as left ventricular end diastolic diameter at 3 mg/kg/day, po administered 6 days per week via gavage starting from 14 weeks of age up to 20 weeks of age by echocardiographic method (reference value: 3.96 +/- 0.08 millimeter); format: functional, organism-based; conditions: Heart
[7] = as §2, with “at 6” for “at 3”; format: functional, organism-based; conditions: Heart
[8] = as §2, with “systolic” for “diastolic”, “3.32” for “3.96”, “0.1” for “0.08”; format: functional, organism-based; conditions: Heart
[9] = as §2, with “systolic” for “diastolic”, “6” for “3”, “3.32” for “3.96”, “0.1” for “0.08”; format: functional, organism-based; conditions: Heart
[10] = Cardioprotective activity in LmnaH222P/H222P mouse model of cardiomyopathy assessed as left ventricular fractional shortening at 3 mg/kg/day, po administered 6 days per week via gavage starting from 14 weeks of age up to 20 weeks of age by echocardiographic method (reference value: 16.36 +/- 1.08%); format: functional, organism-based; conditions: Heart
[11] = Cardioprotective activity in LmnaH222P/H222P mouse model of cardiomyopathy assessed as left ventricular fractional shortening at 6 mg/kg/day, po administered 6 days per week via gavage starting from 14 weeks of age up to 20 weeks of age by echocardiographic method (reference value: 16.36 +/- 1.08%); format: functional, organism-based; conditions: Heart
[12] = Cardioprotective activity in LmnaH222P/H222P mouse model of cardiomyopathy assessed as heart rate at 3 mg/kg/day, po administered 6 days per week via gavage starting from 14 weeks of age up to 20 weeks of age by echocardiographic method (reference value: 502.73 +/- 0.46 bpm); format: functional, organism-based
[13] = Cardioprotective activity in LmnaH222P/H222P mouse model of cardiomyopathy assessed as heart rate at 6 mg/kg/day, po administered 6 days per week via gavage starting from 14 weeks of age up to 20 weeks of age by echocardiographic method (reference value: 502.73 +/- 0.46 bpm); format: functional, organism-based
[14] = Cardioprotective activity in LmnaH222P/H222P mouse model of cardiomyopathy assessed as reduction in Nppa mRNA expression in heart at 3 to 6 mg/kg/day, po administered 6 days per week via gavage starting from 14 weeks of age up to 20 weeks of age by qRT-PCR method relative to placebo treated control; format: functional, organism-based
Summary of the method: (§3)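 Hearts from male Lmna H222P/H222P mice gavaged 6 days/week, weeks 14–20, with vehicle or 3 or 6 mg/kg/day. Real-time RT-PCR with SYBR green and 200 nM of each primer; 95°C 2 min, then 50 cycles of 95°C 30 s and 62°C 30 s. ΔΔCT method normalized to Gapdh; fold change versus placebo (n = 5, 5, 6).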

[15] = Cardioprotective activity in LmnaH222P/H222P mouse model of cardiomyopathy assessed as reduction in Myl7 mRNA expression in heart at 6 mg/kg/day, po administered 6 days per week via gavage starting from 14 weeks of age up to 20 weeks of age by qRT-PCR method relative to placebo treated control; format: functional, organism-based; summary of the method: as §3
[16] = Cardioprotective activity in LmnaH222P/H222P mouse model of cardiomyopathy assessed as reduction in myocardial fibrosis administered 6 days per week via oral gavage starting from 14 weeks of age up to 20 weeks of age by masson trichrome staining based assay; format: functional, tissue-based; conditions: Heart
Summary of the method: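 Left ventricles from male mutant mice dosed 3 or 6 mg/kg/day by gavage (weeks 14–20) were fixed in 4% formaldehyde for 48 h, paraffin-embedded, cut at 5 μm and stained with Masson trichrome. Graded 0–4 for vacuolation and fibrosis: 0–2 no fibrosis with none, mild or moderate vacuolation; 3 mild fibrosis; 4 severe fibrosis. n = 5, 5, 6.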

Mus musculus [17] = assay: (§4) In vivo inhibition of MEK1/2 in LmnaH222P/H222P mouse model of cardiomyopathy assessed as reduction in ERK1/2 activation-mediated muscular dystrophy by measuring inhibition of serum creatine phosphokinase activity at 6 mg/kg/day, po administered 6 days per week via gavage starting from 14 weeks of age up to 20 weeks of age; format: functional, organism-based
Summary of the method: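 Serum from male Lmna H222P/H222P mice gavaged with vehicle or 3 or 6 mg/kg/day from 14 to 20 weeks of age was assayed for creatine phosphokinase activity. Means ± SE, n = 10 per group.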

Mus musculus [18] = assay: as §4, with “increase in forelimb grip fatigue index” for “inhibition of serum creatine phosphokinase activity”; format: functional, organism-based
Summary of the method: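 Forelimb grip strength was tested by an investigator blind to treatment on two consecutive days and normalized to body mass. Fatigue index = (C+D)/(A+B), where A–D are sums of pulls 1–3, 4–6, 10–12 and 13–15; a value of 1 means no fatigue. Mice were gavaged from weeks 14–20; n = 7 placebo, 6 treated.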

Compound | IC50 [1] | inhibition [2] | inhibition (Mus musculus [3]) | inhibition (Mus musculus [4]) | inhibition (Mus musculus [5]) | Activity [6] | Activity [7] | Activity [8] | Activity [9] | Activity [10] | Activity [11] | Activity [12] | Activity [13] | Activity [14] | Activity [15] | Activity [16] | inhibition (Mus musculus [17]) | inhibition (Mus musculus [18])
O=S1(=O)Nc2c(cc(F)c(F)c2Nc2ccc(I)cc2F)OCC(O)C(O)CC12CC2 (single isomer, unassigned; form 2) | 400 nM | – | – | – | – | – | – | – | – | – | – | – | – | – | – | – | – | –
O=S1(=O)Nc2c(cc(F)c(F)c2Nc2ccc(I)cc2F)OCC(O)C(O)CC12CC2 (single isomer, unassigned; form 1) | – | Active | Active | Active | Active | 4 mm | 3.77 mm | 3.24 mm | 3.02 mm | 19.4% | 20.6% | 504 bpm | 502 bpm | Active | Active | Dose-dependent effect | Active | Active
